According to ChEMBL document CHEMBL1142088, “Cumulative effects of several nonenzymatic mechanisms on the resistance of Pseudomonas aeruginosa to aminoglycosides” (2007):
In brackets after ≈: the same amount, converted by molar mass.

Assays:
Format in all cases: functional
Pseudomonas aeruginosa [1] = assay: Antibacterial activity against Pseudomonas aeruginosa FE57UZ with inactivated rplY, galU and mexZ genes […]
Pseudomonas aeruginosa [2] = assay: Antibacterial activity against Pseudomonas aeruginosa FE57GU with inactivated rplY, nuoG and galU genes by […]
Pseudomonas aeruginosa [3] = assay: Antibacterial activity against Pseudomonas aeruginosa FE63 containing inactivated rplY and PA5471 genes by microdilution method
Pseudomonas aeruginosa [4] = assay: Antibacterial activity against Pseudomonas aeruginosa FE53G with inactivated mexZ and nuoG genes by microdilution method
Pseudomonas aeruginosa [5] = assay: Antibacterial activity against Pseudomonas aeruginosa FE57GUZ with inactivated rplY, nuoG, galU and mexZ genes […]
Pseudomonas aeruginosa [6] = assay: Antibacterial activity against Pseudomonas aeruginosa FE57GZ with inactivated rplY, nuoG and mexZ genes […]
Pseudomonas aeruginosa [7] = assay: Antibacterial activity against Pseudomonas aeruginosa FE57G with inactivated rplY and nuoG genes by microdilution method
Pseudomonas aeruginosa [8] = assay: Antibacterial activity against Pseudomonas aeruginosa FE53 with inactivated mexZ gene by microdilution method
Pseudomonas aeruginosa [9] = assay: Antibacterial activity against Pseudomonas aeruginosa FE60 containing inactivated mexXY gene by microdilution method
Pseudomonas aeruginosa [10] = assay: Antibacterial activity against Pseudomonas aeruginosa FE57 with inactivated rplY gene by microdilution method
Pseudomonas aeruginosa [11] = assay: Antibacterial activity against Pseudomonas aeruginosa FE57 containing inactivated rplY gene with pARAL25 by microdilution method
Procedure, shortened: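 MIC for the rplY mutant carrying plasmid-borne rplY under the arabinose-inducible pBAD promoter. Cells grown with 150 μg/ml ticarcillin to keep the plasmid and 0.2% arabinose. Serial twofold dilution with about 10^4 bacteria per spot at 37°C.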

Pseudomonas aeruginosa [12] = assay: Antibacterial activity against Pseudomonas aeruginosa FE57Z with inactivated rplY and mexZ genes by microdilution method
Pseudomonas aeruginosa [13] = assay: Antibacterial activity against Pseudomonas aeruginosa FE64 containing inactivated rplY and mexXY genes by microdilution method
Pseudomonas aeruginosa [14] = assay: Antibacterial activity against Pseudomonas aeruginosa PAO1 by microdilution method
Pseudomonas aeruginosa [15] = assay: Antibacterial activity against Pseudomonas aeruginosa FE10 with inactivated nuoG gene by microdilution method
Pseudomonas aeruginosa [16] = assay: Antibacterial activity against Pseudomonas aeruginosa FE10U with inactivated nuoG and galU genes by microdilution method
Pseudomonas aeruginosa [17] = assay: Antibacterial activity against Pseudomonas aeruginosa FE49 with inactivated galU gene by microdilution method
Pseudomonas aeruginosa [18] = assay: Antibacterial activity against Pseudomonas aeruginosa FE53U with inactivated mexZ and galU genes by microdilution method
Pseudomonas aeruginosa [19] = assay: Antibacterial activity against Pseudomonas aeruginosa FE53GU with inactivated mexZ, nuoG and galU genes by […]
Pseudomonas aeruginosa [20] = assay: Antibacterial activity against Pseudomonas aeruginosa FE57U with inactivated rplY and galU genes by microdilution method
Pseudomonas aeruginosa [21] = assay: Antibacterial activity against Pseudomonas aeruginosa KJ7106 with inactivated PA5471 gene by microdilution method

NCC[C@H](O)C(=O)N[C@@H]1C[C@H](N)[C@@H](O[C@H]2O[C@H](CN)[C@@H](O)[C@H](O)[C@H]2O)[C@H](O)[C@H]1O[C@H]1O[C@H](CO)[C@@H](O)[C@H](N)[C@H]1O [AMIKACIN]
MIC (Pseudomonas aeruginosa [1]): 32 µg/mL (≈ 54.6 µM)
MIC (Pseudomonas aeruginosa [2]): 32 µg/mL (≈ 54.6 µM)
MIC (Pseudomonas aeruginosa [3]): 2 µg/mL (≈ 3.42 µM)
MIC (Pseudomonas aeruginosa [4]): 16 µg/mL (≈ 27.3 µM)
MIC (Pseudomonas aeruginosa [5]): 64 µg/mL (≈ 109 µM)
MIC (Pseudomonas aeruginosa [6]): 32 µg/mL (≈ 54.6 µM)
MIC (Pseudomonas aeruginosa [7]): 32 µg/mL (≈ 54.6 µM)
MIC (Pseudomonas aeruginosa [8]): 8 µg/mL (≈ 13.7 µM)
MIC (Pseudomonas aeruginosa [9]): 1 µg/mL (≈ 1.71 µM)
MIC (Pseudomonas aeruginosa [10]): 8 µg/mL (≈ 13.7 µM)
MIC (Pseudomonas aeruginosa [11]): 4 µg/mL (≈ 6.83 µM)
MIC (Pseudomonas aeruginosa [12]): 16 µg/mL (≈ 27.3 µM)
MIC (Pseudomonas aeruginosa [13]): 2 µg/mL (≈ 3.42 µM)
MIC (Pseudomonas aeruginosa [14]): 4 µg/mL (≈ 6.83 µM)
MIC (Pseudomonas aeruginosa [15]): 8 µg/mL (≈ 13.7 µM)
MIC (Pseudomonas aeruginosa [16]): 8 µg/mL (≈ 13.7 µM)
MIC (Pseudomonas aeruginosa [17]): 8 µg/mL (≈ 13.7 µM)
MIC (Pseudomonas aeruginosa [18]): 16 µg/mL (≈ 27.3 µM)
MIC (Pseudomonas aeruginosa [19]): 32 µg/mL (≈ 54.6 µM)
MIC (Pseudomonas aeruginosa [20]): 16 µg/mL (≈ 27.3 µM)
MIC (Pseudomonas aeruginosa [21]): 1 µg/mL (≈ 1.71 µM)

CO/N=C(\C(=O)N[C@@H]1C(=O)N2C(C(=O)[O-])=C(C[N+]3(C)CCCC3)CS[C@H]12)c1csc(N)n1 [CEFEPIME]
MIC (Pseudomonas aeruginosa [1]): 16 µg/mL (≈ 33.3 µM)
MIC (Pseudomonas aeruginosa [2]): 8 µg/mL (≈ 16.6 µM)
MIC (Pseudomonas aeruginosa [3]): 2 µg/mL (≈ 4.16 µM)
MIC (Pseudomonas aeruginosa [4]): 16 µg/mL (≈ 33.3 µM)
MIC (Pseudomonas aeruginosa [5]): 16 µg/mL (≈ 33.3 µM)
MIC (Pseudomonas aeruginosa [6]): 16 µg/mL (≈ 33.3 µM)
MIC (Pseudomonas aeruginosa [7]): 4 µg/mL (≈ 8.32 µM)
MIC (Pseudomonas aeruginosa [8]): 16 µg/mL (≈ 33.3 µM)
MIC (Pseudomonas aeruginosa [9]): 4 µg/mL (≈ 8.32 µM)
MIC (Pseudomonas aeruginosa [10]): 4 µg/mL (≈ 8.32 µM)
MIC (Pseudomonas aeruginosa [12]): 16 µg/mL (≈ 33.3 µM)
MIC (Pseudomonas aeruginosa [13]): 2 µg/mL (≈ 4.16 µM)
MIC (Pseudomonas aeruginosa [14]): 4 µg/mL (≈ 8.32 µM)
MIC (Pseudomonas aeruginosa [15]): 4 µg/mL (≈ 8.32 µM)
MIC (Pseudomonas aeruginosa [16]): 4 µg/mL (≈ 8.32 µM)
MIC (Pseudomonas aeruginosa [17]): 4 µg/mL (≈ 8.32 µM)
MIC (Pseudomonas aeruginosa [18]): 16 µg/mL (≈ 33.3 µM)
MIC (Pseudomonas aeruginosa [19]): 16 µg/mL (≈ 33.3 µM)
MIC (Pseudomonas aeruginosa [20]): 4 µg/mL (≈ 8.32 µM)
MIC (Pseudomonas aeruginosa [21]): 4 µg/mL (≈ 8.32 µM)

O=C(O)c1cn(C2CC2)c2cc(N3CCNCC3)c(F)cc2c1=O [CIPROFLOXACIN]
MIC (Pseudomonas aeruginosa [1]): 1 µg/mL (≈ 3.02 µM)
MIC (Pseudomonas aeruginosa [4]): 1 µg/mL (≈ 3.02 µM)
MIC (Pseudomonas aeruginosa [5]): 1 µg/mL (≈ 3.02 µM)
MIC (Pseudomonas aeruginosa [6]): 1 µg/mL (≈ 3.02 µM)
MIC (Pseudomonas aeruginosa [8]): 1 µg/mL (≈ 3.02 µM)
MIC (Pseudomonas aeruginosa [12]): 1 µg/mL (≈ 3.02 µM)
MIC (Pseudomonas aeruginosa [19]): 1 µg/mL (≈ 3.02 µM)

NC[C@H]1O[C@H](O[C@H]2[C@H](O)[C@@H](O[C@H]3O[C@H](CO)[C@@H](O)[C@H](N)[C@H]3O)[C@H](N)C[C@@H]2N)[C@H](O)[C@@H](O)[C@@H]1O [KANAMYCIN]
MIC (Pseudomonas aeruginosa [1]): 512 µg/mL (≈ 1060 µM)
MIC (Pseudomonas aeruginosa [2]): 512 µg/mL (≈ 1060 µM)
MIC (Pseudomonas aeruginosa [4]): 256 µg/mL (≈ 528 µM)
MIC (Pseudomonas aeruginosa [5]): 1020 µg/mL (≈ 2110 µM)
MIC (Pseudomonas aeruginosa [6]): 1020 µg/mL (≈ 2110 µM)
MIC (Pseudomonas aeruginosa [7]): 512 µg/mL (≈ 1060 µM)
MIC (Pseudomonas aeruginosa [8]): 128 µg/mL (≈ 264 µM)
MIC (Pseudomonas aeruginosa [10]): 256 µg/mL (≈ 528 µM)
MIC (Pseudomonas aeruginosa [12]): 256 µg/mL (≈ 528 µM)
MIC (Pseudomonas aeruginosa [14]): 64 µg/mL (≈ 132 µM)
MIC (Pseudomonas aeruginosa [15]): 256 µg/mL (≈ 528 µM)
MIC (Pseudomonas aeruginosa [16]): 256 µg/mL (≈ 528 µM)
MIC (Pseudomonas aeruginosa [17]): 128 µg/mL (≈ 264 µM)
MIC (Pseudomonas aeruginosa [18]): 256 µg/mL (≈ 528 µM)
MIC (Pseudomonas aeruginosa [19]): 512 µg/mL (≈ 1060 µM)
MIC (Pseudomonas aeruginosa [20]): 256 µg/mL (≈ 528 µM)

CCN[C@@H]1C[C@H](N)[C@@H](O[C@H]2OC(CN)=CC[C@H]2N)[C@H](O)[C@H]1O[C@H]1OC[C@](C)(O)[C@H](NC)[C@H]1O [NETILMICIN]
MIC (Pseudomonas aeruginosa [1]): 64 µg/mL (≈ 135 µM)
MIC (Pseudomonas aeruginosa [2]): 64 µg/mL (≈ 135 µM)
MIC (Pseudomonas aeruginosa [4]): 16 µg/mL (≈ 33.6 µM)
MIC (Pseudomonas aeruginosa [5]): 256 µg/mL (≈ 538 µM)
MIC (Pseudomonas aeruginosa [6]): 128 µg/mL (≈ 269 µM)
MIC (Pseudomonas aeruginosa [7]): 16 µg/mL (≈ 33.6 µM)
MIC (Pseudomonas aeruginosa [8]): 8 µg/mL (≈ 16.8 µM)
MIC (Pseudomonas aeruginosa [10]): 8 µg/mL (≈ 16.8 µM)
MIC (Pseudomonas aeruginosa [12]): 16 µg/mL (≈ 33.6 µM)
MIC (Pseudomonas aeruginosa [14]): 4 µg/mL (≈ 8.41 µM)
MIC (Pseudomonas aeruginosa [15]): 8 µg/mL (≈ 16.8 µM)
MIC (Pseudomonas aeruginosa [16]): 8 µg/mL (≈ 16.8 µM)
MIC (Pseudomonas aeruginosa [17]): 8 µg/mL (≈ 16.8 µM)
MIC (Pseudomonas aeruginosa [18]): 16 µg/mL (≈ 33.6 µM)
MIC (Pseudomonas aeruginosa [19]): 64 µg/mL (≈ 135 µM)
MIC (Pseudomonas aeruginosa [20]): 16 µg/mL (≈ 33.6 µM)

NC[C@H]1O[C@H](O[C@H]2[C@H](O)[C@@H](O[C@H]3O[C@H](CO)[C@@H](O)[C@H](N)[C@H]3O)[C@H](N)C[C@@H]2N)[C@H](N)C[C@@H]1O [TOBRAMYCIN]
MIC (Pseudomonas aeruginosa [1]): 4 µg/mL (≈ 8.56 µM)
MIC (Pseudomonas aeruginosa [2]): 4 µg/mL (≈ 8.56 µM)
MIC (Pseudomonas aeruginosa [3]): 0.5 µg/mL (≈ 1.07 µM)
MIC (Pseudomonas aeruginosa [4]): 2 µg/mL (≈ 4.28 µM)
MIC (Pseudomonas aeruginosa [5]): 8 µg/mL (≈ 17.1 µM)
MIC (Pseudomonas aeruginosa [6]): 4 µg/mL (≈ 8.56 µM)
MIC (Pseudomonas aeruginosa [7]): 2 µg/mL (≈ 4.28 µM)
MIC (Pseudomonas aeruginosa [8]): 1 µg/mL (≈ 2.14 µM)
MIC (Pseudomonas aeruginosa [9]): 0.25 µg/mL (≈ 0.535 µM)
MIC (Pseudomonas aeruginosa [10]): 1 µg/mL (≈ 2.14 µM)
MIC (Pseudomonas aeruginosa [11]): 0.25 µg/mL (≈ 0.535 µM)
MIC (Pseudomonas aeruginosa [12]): 2 µg/mL (≈ 4.28 µM)
MIC (Pseudomonas aeruginosa [13]): 0.5 µg/mL (≈ 1.07 µM)
MIC (Pseudomonas aeruginosa [14]): 0.5 µg/mL (≈ 1.07 µM)
MIC (Pseudomonas aeruginosa [15]): 1 µg/mL (≈ 2.14 µM)
MIC (Pseudomonas aeruginosa [16]): 2 µg/mL (≈ 4.28 µM)
MIC (Pseudomonas aeruginosa [17]): 1 µg/mL (≈ 2.14 µM)
MIC (Pseudomonas aeruginosa [18]): 2 µg/mL (≈ 4.28 µM)
MIC (Pseudomonas aeruginosa [19]): 4 µg/mL (≈ 8.56 µM)
MIC (Pseudomonas aeruginosa [20]): 2 µg/mL (≈ 4.28 µM)
MIC (Pseudomonas aeruginosa [21]): 0.25 µg/mL (≈ 0.535 µM)

GENTAMICIN
MIC (Pseudomonas aeruginosa [3]): 0.25 µg/mL
MIC (Pseudomonas aeruginosa [4]): 8 µg/mL
MIC (Pseudomonas aeruginosa [7]): 8 µg/mL
MIC (Pseudomonas aeruginosa [8]): 4 µg/mL
MIC (Pseudomonas aeruginosa [9]): 0.125 µg/mL
MIC (Pseudomonas aeruginosa [10]): 2 µg/mL
MIC (Pseudomonas aeruginosa [11]): 1 µg/mL
MIC (Pseudomonas aeruginosa [12]): 8 µg/mL
MIC (Pseudomonas aeruginosa [13]): 0.25 µg/mL
MIC (Pseudomonas aeruginosa [14]): 1 µg/mL
MIC (Pseudomonas aeruginosa [15]): 2 µg/mL
MIC (Pseudomonas aeruginosa [16]): 4 µg/mL
MIC (Pseudomonas aeruginosa [17]): 2 µg/mL
MIC (Pseudomonas aeruginosa [18]): 8 µg/mL
MIC (Pseudomonas aeruginosa [20]): 8 µg/mL
MIC (Pseudomonas aeruginosa [21]): 0.125 µg/mL
